Measurements published in ChEMBL document CHEMBL4130604, “Germacrane-Type Sesquiterpenoids with Antiproliferative Activities from Eupatorium chinense” (J Nat Prod, 2018).

Tests used:
Format in all cases: functional, cell-based
[1] = system: HepG2; assay: Antiproliferative activity against human HepG2 cells after 48 hrs by MTT assay; details: HepG2, 48 h
Summary of the method: (§1)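 Cytotoxicity was read by MTT method on human Caski cervical, MDA-MB-231 breast, CNE2 nasopharyngeal and HepG2 hepatocellular carcinoma lines. Mitomycin C served as positive control, and medium containing 0.1% DMSO was the negative control. IC50 values are reported in μM. Other details follow an earlier protocol.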

[2] = system: CNE-2; assay: Antiproliferative activity against human CNE2 cells after 48 hrs by MTT assay; details: CNE-2, 48 h; summary of the method: as §1
[3] = system: MDA-MB-231; assay: Antiproliferative activity against human MDA-MB-231 cells after 48 hrs by MTT assay; details: MDA-MB-231, 48 h; summary of the method: as §1
[4] = system: Ca-Ski; assay: Antiproliferative activity against human CaSki cells after 48 hrs by MTT assay; summary of the method: as §1

| Compound | IC50 [1] [µM] | IC50 [2] [µM] | IC50 [3] [µM] | IC50 [4] [µM] |
| --- | --- | --- | --- | --- |
| C=C1C(=O)O[C@@H]2/C=C(/CO)[C@@H](OC(C)=O)C/C=C(\C)C[C@@H](OC(=O)/C(=C\C)CO)[C@@H]12 | 7.6 | > 10 | > 10 | > 10 |
| C=C1C(=O)O[C@@H]2/C=C(/C)[C@@H](OC(C)=O)C/C=C(\C)C[C@@H](OC(=O)/C(=C\C)CO)[C@@H]12 | 3.6 | > 10 | 0.8 | > 10 |
| C=C1C(=O)O[C@@H]2/C=C(/C)[C@@H](OC(C)=O)C[C@@H](O)C(=C)C[C@@H](OC(=O)/C(=C\C)CO)[C@@H]12 | > 10 | > 10 | > 10 | > 10 |
| C=C1C(=O)O[C@@H]2/C=C(/C)[C@@H](OC(C)=O)[C@H](O)/C=C(\C)C[C@@H](OC(=O)/C(=C\C)CO)[C@@H]12 | > 10 | > 10 | > 10 | > 10 |
| C=C1C(=O)O[C@@H]2/C=C(/CO)[C@@H](OC(C)=O)C/C=C(\C)C[C@@H](OC(=O)/C(C)=C/C)[C@@H]12 | > 10 | > 10 | > 10 | > 10 |
| C=C1C(=O)O[C@@H]2/C=C(/C)[C@H](OC(C)=O)C/C=C(\C)C[C@@H](OC(=O)/C(=C\C)CO)[C@@H]12 | 6.3 | > 10 | 3.3 | > 10 |
| C=C1C(=O)O[C@@H]2/C=C(/C)[C@@H](OC(C)=O)[C@H](OC(C)=O)/C=C(\C)C[C@@H](OC(=O)/C(=C\C)CO)[C@@H]12 | > 10 | > 10 | > 10 | > 10 |
| C=C1C(=O)O[C@@H]2/C=C(/COC(C)=O)[C@@H](OC(C)=O)C/C=C(\C)C[C@@H](OC(=O)/C(C)=C/CO)[C@@H]12 | > 10 | > 10 | > 10 | > 10 |
| C=C1C(=O)O[C@@H]2/C=C(/CO)[C@@H](OC(C)=O)C[C@@H](O)C(=C)C[C@@H](OC(=O)/C(=C\C)CO)[C@@H]12 | > 10 | > 10 | > 10 | > 10 |
| CO[C@@]12[C@H](COC(N)=O)C3=C(C(=O)C(C)=C(N)C3=O)N1C[C@@H]1N[C@@H]12 [MITOMYCIN] | > 10 | > 10 | 4.4 | > 10 |
